pIC50: −log10 of the molar value.
Legend:
[1] = Inhibition of Saccharomyces cerevisiae alpha-glucosidase using p-nitrophenyl-alpha-D-[…] as substrate after 20 mins by UV/Vis spectrophotometric analysis
Outline: (§1)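 Baker's yeast α-glucosidase at 0.04 U/mL in 0.1 M phosphate buffer, pH 6.7. Substrate was 2 mM p-nitrophenyl-α-D-glucopyranoside; the optimized Km was 0.258 mM. Inhibitors were dissolved in 2% DMSO in the same buffer and tested at up to 46 mM. Activity was read as the p-nitrophenol released. Five replicates per sample.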

Saccharomyces cerevisiae [2] = assay: Inhibition of Saccharomyces cerevisiae alpha-glucosidase using p-nitrophenyl-alpha-D-[…] as substrate at = / >10.9 mM after 20 mins by UV/Vis spectrophotometric analysis; outline: as §1
Saccharomyces cerevisiae [3] = assay: Inhibition of Saccharomyces cerevisiae alpha-glucosidase using p-nitrophenyl-alpha-D-[…] as substrate at 25 mM after 20 mins by UV/Vis spectrophotometric analysis; outline: as §1

Row | pIC50 [1] | inhibition (Saccharomyces cerevisiae [2]) [%] | inhibition (Saccharomyces cerevisiae [3]) [%] | SMILES
1 | 1.60 | – | – | C[C@H]1O[C@H](O[C@H]2[C@H](O)[C@@H](O)[C@@H](O[C@H]3[C@H](O)[C@@H](O)C(O)O[C@@H]3CO)O[C@@H]2CO)[C@H](O)[C@@H](O)[C@@H]1N[C@H]1C=C(CO)[C@@H](O)[C@H](O)[C@H]1O (stereo partly specified) [ACARBOSE]
2 | 1.90 | > 50 | 80 | CC(=O)O[C@H]1CNC[C@@H]1OC(C)=O
3 | – | – | 40 | CC(=O)O[C@@H]1CNC[C@H]1OC(C)=O
4 | 1.96 | > 50 | – | O[C@H]1CNC[C@@H]1O
5 | 1.42 | > 50 | – | O[C@H]1CN(Cc2ccccc2)C[C@@H]1O
6 | 1.60 | > 50 | – | O[C@@H]1CN(Cc2ccccc2)C[C@H]1O

— ChEMBL document CHEMBL2331266, “Five-membered iminocyclitol α-glucosidase inhibitors: synthetic, biological screening and in silico studies” (Bioorg Med Chem, 2013)
